# From ChEMBL document CHEMBL1914423, “New imidazo[2,1-b]thiazole derivatives: synthesis, in vitro anticancer evaluation, and in silico studies” (Eur J Med Chem, 2011)
# What was measured:
# Assay type in all cases: functional
# CCRF-CEM = experiment: Anticancer activity against human CCRF-CEM cells after 48 hrs by SRB assay
# Outline: (§1)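 NCI five-dose screen. Cells in RPMI 1640 with 5% FBS and 2 mM L-glutamine, seeded at 5000–40,000 cells/well according to doubling time, then pre-incubated 24 h at 37 °C in 5% CO2. Drugs dissolved in DMSO, five concentrations by 10-fold or 1/2-log dilution. Cells fixed with TCA, SRB-stained, A515 read. IC50 solved from [(Ti−Tz)/(C−Tz)]×100 = 50.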
# HL-60(TB) = experiment: Anticancer activity against human HL-60(TB) cells after 48 hrs by SRB assay; settings: HL-60, 48 h
# Outline: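 NCI-60 five-dose screen. Cells grown in RPMI 1640 with 5% FBS and 2 mM L-glutamine, seeded at 5000–40,000 cells/well, and held 24 h at 37 °C and 5% CO₂ before drug. DMSO stocks were diluted into five concentrations (10-fold or ½-log steps). Settled suspension cells were fixed with cold TCA, SRB-stained, and read at 515 nm. […] was taken where [(Ti−Tz)/(C−Tz)]×100 = 50.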
# K562 = experiment: Anticancer activity against human K562 cells after 48 hrs by SRB assay; settings: K562, 48 h; outline: as §1
# A549 = experiment: Anticancer activity against human A549 cells after 48 hrs by SRB assay; settings: A549, 48 h; outline: as §1
# NCI-H226 = experiment: Anticancer activity against human NCI-H226 cells after 48 hrs by SRB assay; settings: NCI-H226, 48 h
# NCI-H460 = experiment: Anticancer activity against human NCI-H460 cells after 48 hrs by SRB assay; settings: NCI-H460, 48 h
# HCC 2998 = experiment: Anticancer activity against human HCC2998 cells after 48 hrs by SRB assay; settings: HCC 2998, 48 h; outline: as §1
# HCT-116 = experiment: Anticancer activity against human HCT116 cells after 48 hrs by SRB assay; settings: HCT-116, 48 h; outline: as §1
# KM12 = experiment: Anticancer activity against human KM12 cells after 48 hrs by SRB assay; settings: KM12, 48 h; outline: as §1
# SF-295 = experiment: Anticancer activity against human SF295 cells after 48 hrs by SRB assay; settings: SF-295, 48 h
# SNB-19 = experiment: Anticancer activity against human SNB19 cells after 48 hrs by SRB assay; settings: SNB-19, 48 h
# U-251 = experiment: Anticancer activity against human U251 cells after 48 hrs by SRB assay; settings: U-251, 48 h
# Outline: (§2)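 NCI-60 five-dose mode: cells in RPMI 1640 with 5% FBS and 2 mM glutamine, plated at 5000–40,000 cells/well, and preincubated 24 h, with time-zero plates TCA-fixed. Drug given at five concentrations (10-fold or ½-log serial dilutions). Cold TCA fixation 60 min at 4 °C, SRB stain, Tris solubilization, A515. IC50 taken where [(Ti−Tz)/(C−Tz)]×100 = 50.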
# LOX IMVI = experiment: Anticancer activity against human LOXIMVI cells after 48 hrs by SRB assay; outline: as §1
# M14 = experiment: Anticancer activity against human M14 cells after 48 hrs by SRB assay; settings: M14, 48 h; outline: as §1
# SK-MEL-5 = experiment: Anticancer activity against human SK-MEL-5 cells after 48 hrs by SRB assay; settings: SK-MEL-5, 48 h
# UACC-62 = experiment: Anticancer activity against human UACC62 cells after 48 hrs by SRB assay; settings: UACC-62, 48 h; outline: as §2
# IGROV-1 = experiment: Anticancer activity against human IGROV1 cells after 48 hrs by SRB assay; settings: IGROV-1, 48 h; outline: as §1
# OVCAR-4 = experiment: Anticancer activity against human OVCAR4 cells after 48 hrs by SRB assay; settings: OVCAR-4, 48 h
# OVCAR-5 = experiment: Anticancer activity against human OVCAR5 cells after 48 hrs by SRB assay; settings: OVCAR-5, 48 h
# NCI/ADR-RES = experiment: Anticancer activity against human NCI/ADR-RES cells after 48 hrs by SRB assay
# A498 = experiment: Anticancer activity against human A498 cells after 48 hrs by SRB assay; settings: A498, 48 h; outline: as §1
# ACHN = experiment: Anticancer activity against human ACHN cells after 48 hrs by SRB assay; outline: as §1
# RXF 393 = experiment: Anticancer activity against human RXF393 cells after 48 hrs by SRB assay; settings: RXF 393, 48 h
# SN12C = experiment: Anticancer activity against human SN12C cells after 48 hrs by SRB assay
# UO-31 = experiment: Anticancer activity against human UO31 cells after 48 hrs by SRB assay; settings: UO-31, 48 h; outline: as §2
# DU-145 = experiment: Anticancer activity against human DU145 cells after 48 hrs by SRB assay; settings: DU-145, 48 h; outline: as §1
# MCF7 = experiment: Anticancer activity against human MCF7 cells after 48 hrs by SRB assay; settings: MCF7, 48 h; outline: as §1
# [1] = Anticancer activity against human Hs 578T cells after 48 hrs by SRB assay; outline: as §1
# [2] = read-out: LC50 (the source's name)
smiles,measurement,setting,value
COc1cccc(-c2nc3sccn3c2-c2ccnc(NCCNC(=O)Nc3cccc(C(F)(F)F)c3)n2)c1,GI50,CCRF-CEM,8.43 µM
same,TGI,CCRF-CEM,> 100 µM
same,CC50,CCRF-CEM; [2],> 100 µM
same,GI50,HL-60(TB),2.92 µM
same,LC50,HL-60(TB),> 100 µM
same,TGI,HL-60(TB),7.43 µM
same,GI50,K562,3.48 µM
same,TGI,K562,> 100 µM
same,CC50,K562; [2],> 100 µM
same,GI50,A549,3.82 µM
same,LC50 (concentration giving 50% net tumour cell kill),A549,> 100 µM
same,TGI,A549,17.1 µM
same,GI50,NCI-H226,4.58 µM
same,LC50 (concentration killing 50% of tumour cells),NCI-H226,> 100 µM
same,TGI,NCI-H226,68.6 µM
same,GI50,NCI-H460,2.94 µM
same,LC50,NCI-H460,> 100 µM
same,TGI,NCI-H460,14.4 µM
same,GI50,HCC 2998,3.75 µM
same,TGI,HCC 2998,18.7 µM
same,CC50,HCC 2998; [2],> 100 µM
same,GI50,HCT-116,3.45 µM
same,TGI,HCT-116,11.6 µM
same,CC50,HCT-116; [2],> 100 µM
same,GI50,KM12,3.36 µM
same,TGI,KM12,10.1 µM
same,CC50,KM12; [2],39.3 µM
same,GI50,SF-295,2.8 µM
same,TGI,SF-295,14.9 µM
same,CC50,SF-295; [2],> 100 µM
same,GI50,SNB-19,7.77 µM
same,TGI,SNB-19,> 100 µM
same,CC50,SNB-19; [2],> 100 µM
same,GI50,U-251,3.95 µM
same,TGI,U-251,19.8 µM
same,CC50,U-251; [2],> 100 µM
same,GI50,LOX IMVI,4.11 µM
same,TGI,LOX IMVI,> 100 µM
same,CC50,LOX IMVI; [2],> 100 µM
same,GI50,M14,2.96 µM
same,TGI,M14,8.48 µM
same,CC50,M14; [2],29.2 µM
same,GI50,SK-MEL-5,4.27 µM
same,TGI,SK-MEL-5,15.9 µM
same,CC50,SK-MEL-5; [2],40.6 µM
same,GI50,UACC-62,2.55 µM
same,TGI,UACC-62,7.48 µM
same,CC50,UACC-62; [2],27.7 µM
same,GI50,IGROV-1,3.32 µM
same,TGI,IGROV-1,21.8 µM
same,CC50,IGROV-1; [2],> 100 µM
same,GI50,OVCAR-4,3.78 µM
same,TGI,OVCAR-4,34.1 µM
same,CC50,OVCAR-4; [2],> 100 µM
same,GI50,OVCAR-5,6.37 µM
same,TGI,OVCAR-5,52.2 µM
same,CC50,OVCAR-5; [2],> 100 µM
same,GI50,NCI/ADR-RES,3.45 µM
same,TGI,NCI/ADR-RES,> 100 µM
same,CC50,NCI/ADR-RES; [2],> 100 µM
same,GI50,A498,2.44 µM
same,TGI,A498,17.5 µM
same,CC50,A498; [2],> 100 µM
same,GI50,ACHN,3.17 µM
same,TGI,ACHN,19.1 µM
same,CC50,ACHN; [2],> 100 µM
same,GI50,RXF 393,1.77 µM
same,TGI,RXF 393,3.65 µM
same,CC50,RXF 393; [2],7.49 µM
same,GI50,SN12C,4.03 µM
same,TGI,SN12C,26.5 µM
same,CC50,SN12C; [2],> 100 µM
same,GI50,UO-31,2.88 µM
same,TGI,UO-31,24.8 µM
same,CC50,UO-31; [2],> 100 µM
same,GI50,DU-145,5.13 µM
same,TGI,DU-145,95.5 µM
same,CC50,DU-145; [2],> 100 µM
same,GI50,MCF7,3.12 µM
same,TGI,MCF7,13.3 µM
same,CC50,MCF7; [2],> 100 µM
same,GI50,[1],3.15 µM
same,TGI,[1],29 µM
same,CC50,[1]; [2],> 100 µM
